Tests used:
[1] = target: T1, Carnitine O-palmitoyltransferase 1, muscle isoform (Rattus norvegicus, UniProt Q63704); test: Inhibition of Wistar rat heart mitochondrial CPT-1 assessed as reduction in conversion of palmitoyl CoA and L-carnitine into palmitoylcarnitine preincubated for 3 mins followed by L-carnitine and palmitoyl CoA addition measured for 3.5 mins by spectrophotometric analysis
T1 sequence (Q63704 whole entry): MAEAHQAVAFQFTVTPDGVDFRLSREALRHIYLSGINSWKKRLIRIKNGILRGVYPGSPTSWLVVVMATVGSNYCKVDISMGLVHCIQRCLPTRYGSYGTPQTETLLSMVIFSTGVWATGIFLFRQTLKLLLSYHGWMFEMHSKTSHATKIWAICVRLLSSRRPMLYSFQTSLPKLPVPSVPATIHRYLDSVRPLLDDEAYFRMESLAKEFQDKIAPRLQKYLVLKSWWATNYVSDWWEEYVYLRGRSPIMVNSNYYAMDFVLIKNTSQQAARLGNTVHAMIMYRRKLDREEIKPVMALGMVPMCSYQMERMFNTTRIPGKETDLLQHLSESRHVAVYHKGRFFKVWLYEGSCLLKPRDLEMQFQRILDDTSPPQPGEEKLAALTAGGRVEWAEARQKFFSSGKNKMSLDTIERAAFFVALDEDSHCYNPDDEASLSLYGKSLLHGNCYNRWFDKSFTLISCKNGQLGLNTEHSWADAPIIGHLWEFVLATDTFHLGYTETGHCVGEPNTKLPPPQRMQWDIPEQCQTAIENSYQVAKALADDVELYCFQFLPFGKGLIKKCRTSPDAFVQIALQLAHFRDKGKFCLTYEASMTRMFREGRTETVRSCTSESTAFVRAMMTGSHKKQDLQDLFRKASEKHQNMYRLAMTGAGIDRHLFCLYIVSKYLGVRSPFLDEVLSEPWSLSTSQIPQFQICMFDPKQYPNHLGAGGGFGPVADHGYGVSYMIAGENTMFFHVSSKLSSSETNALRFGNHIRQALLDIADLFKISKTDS

[2] = Half life in human liver microsomes at 3 uM up to 45 mins in presence of NADPH by LC-MS/MS analysis; format: ADME, microsome
[3] = Stability of the compound in pH 7.4 PBS buffer at 37 degC after 1 hr; format: physicochemical; details: pH 7.4, 1 h
How it was run: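 Compound incubated 1 h in pH 7.4 PBS at 37 °C, then checked for decomposition.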

[4] = Half life in Sprague-Dawley rat liver microsomes at 3 uM up to 45 mins in presence of NADPH by LC-MS/MS analysis; format: ADME, microsome
[5] = target: CYP2D6 (Homo sapiens, UniProt P10635); test: Drug metabolism assessed as human CYP2D6-mediated compound degradation by measuring half life at 5 uM up to 45 mins in presence of NADPH by LC-MS/MS analysis; format: ADME
Chain of CYP2D6 (P10635 whole entry): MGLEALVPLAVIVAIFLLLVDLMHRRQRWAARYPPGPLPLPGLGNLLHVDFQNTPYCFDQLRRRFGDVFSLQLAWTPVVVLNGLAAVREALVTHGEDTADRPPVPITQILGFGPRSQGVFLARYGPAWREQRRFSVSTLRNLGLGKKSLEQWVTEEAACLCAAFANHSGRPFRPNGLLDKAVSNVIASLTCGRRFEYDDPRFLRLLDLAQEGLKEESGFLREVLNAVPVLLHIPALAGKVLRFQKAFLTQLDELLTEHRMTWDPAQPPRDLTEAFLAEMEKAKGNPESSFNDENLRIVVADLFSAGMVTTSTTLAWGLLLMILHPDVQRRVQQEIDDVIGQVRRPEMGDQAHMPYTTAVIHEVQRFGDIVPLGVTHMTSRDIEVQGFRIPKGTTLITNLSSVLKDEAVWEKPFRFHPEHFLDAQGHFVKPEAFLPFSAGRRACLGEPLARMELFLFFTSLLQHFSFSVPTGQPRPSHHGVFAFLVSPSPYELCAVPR

Structure (SMILES) | IC50 [1] [µM] | half-life at 3 µM [2] [min] | Stability [3] | half-life at 3 µM [4] [min] | half-life at 5 µM [5] [min]
C1CCC(C(CC2CCCCN2)C2CCOCC2)CC1 (stereo not drawn) | 715 | 84 | Stable | 31 | 7
CC1(C)CCC(C(CC2CCCCN2)C2CCCCC2)CC1 (stereo not drawn) |  | 77 | Stable | 20 | 

Further lines, results first:

IC50 [1] [µM] | half-life at 3 µM [2] [min] | Stability [3] | half-life at 3 µM [4] [min] | half-life at 5 µM [5] [min] | Structure (SMILES)
19 | 50 | Stable | 14 |  | C1CCC(CC(C2CCCC2)C2CCCC2)NC1 (stereo not drawn)
 | > 200 | Stable | 10 |  | C1CCC(C(CC2CCCCN2)C2CCC2)CC1 (stereo not drawn)
 | 27 | Stable | 3 |  | C1CCC(CC(C2CCCC2)C2CC2)NC1 (stereo not drawn)

From ChEMBL document CHEMBL4043075, “Development of Fluorinated Analogues of Perhexiline with Improved Pharmacokinetic Properties and Retained Efficacy” (J Med Chem, 2017)
